From the M2OR odorant receptor database

How the values were obtained:
Conditions in all cases: stereoisomer not certain
UniProt Q8VGC6 = target: T1, UniProt Q8VGC6
T1 sequence (whole entry): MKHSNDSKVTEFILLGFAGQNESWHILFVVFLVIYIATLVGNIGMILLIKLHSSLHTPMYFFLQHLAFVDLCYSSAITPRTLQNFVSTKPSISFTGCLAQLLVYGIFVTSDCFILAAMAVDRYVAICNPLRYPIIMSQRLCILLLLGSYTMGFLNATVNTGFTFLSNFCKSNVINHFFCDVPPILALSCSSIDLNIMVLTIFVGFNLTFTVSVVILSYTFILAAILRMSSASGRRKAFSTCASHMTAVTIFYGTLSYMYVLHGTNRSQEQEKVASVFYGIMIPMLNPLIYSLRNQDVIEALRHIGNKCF
Outline: (§1)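 Assay methods differ from source to source, frequently being transient luciferase assays in mammalian cell lines. For each receptor–molecule pair, the label responsive (active) applies when the original authors judged the measured signal statistically different from baseline, and non-responsive (inactive) applies otherwise.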

UniProt Q8VGJ3 = target: T2, UniProt Q8VGJ3
T2 sequence (whole entry): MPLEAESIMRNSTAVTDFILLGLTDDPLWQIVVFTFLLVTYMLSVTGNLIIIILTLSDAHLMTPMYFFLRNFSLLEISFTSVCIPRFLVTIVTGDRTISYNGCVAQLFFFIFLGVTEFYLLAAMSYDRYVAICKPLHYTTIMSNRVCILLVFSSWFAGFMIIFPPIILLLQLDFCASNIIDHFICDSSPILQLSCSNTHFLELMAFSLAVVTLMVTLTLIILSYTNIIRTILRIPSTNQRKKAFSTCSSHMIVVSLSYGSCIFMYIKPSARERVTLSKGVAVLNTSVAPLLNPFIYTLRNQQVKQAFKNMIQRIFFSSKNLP
Outline: as §1

UniProt Q8VGL0 = target: T3, UniProt Q8VGL0
T3 sequence (whole entry): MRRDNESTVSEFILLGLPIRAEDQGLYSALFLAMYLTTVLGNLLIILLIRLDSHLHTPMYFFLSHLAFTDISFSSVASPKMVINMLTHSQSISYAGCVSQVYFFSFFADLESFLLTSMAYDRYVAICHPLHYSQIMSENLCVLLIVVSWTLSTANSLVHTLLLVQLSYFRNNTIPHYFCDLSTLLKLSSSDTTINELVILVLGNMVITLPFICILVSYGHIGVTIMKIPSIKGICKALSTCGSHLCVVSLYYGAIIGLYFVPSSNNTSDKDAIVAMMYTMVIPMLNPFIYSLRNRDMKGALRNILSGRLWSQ
Outline: as §1

UniProt Q8VGU3 = target: T4, UniProt Q8VGU3
T4 sequence (whole entry): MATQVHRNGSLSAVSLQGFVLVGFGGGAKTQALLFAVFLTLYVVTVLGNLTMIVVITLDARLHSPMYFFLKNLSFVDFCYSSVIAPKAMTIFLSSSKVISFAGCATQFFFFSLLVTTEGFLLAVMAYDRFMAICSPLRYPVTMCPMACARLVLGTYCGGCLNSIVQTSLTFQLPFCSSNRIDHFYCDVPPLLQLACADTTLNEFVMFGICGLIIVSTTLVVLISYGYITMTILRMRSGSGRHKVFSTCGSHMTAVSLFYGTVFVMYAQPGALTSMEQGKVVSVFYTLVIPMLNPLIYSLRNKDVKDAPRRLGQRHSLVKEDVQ
Outline: as §1

UniProt Q8VGV7 = target: T5, UniProt Q8VGV7
T5 sequence (whole entry): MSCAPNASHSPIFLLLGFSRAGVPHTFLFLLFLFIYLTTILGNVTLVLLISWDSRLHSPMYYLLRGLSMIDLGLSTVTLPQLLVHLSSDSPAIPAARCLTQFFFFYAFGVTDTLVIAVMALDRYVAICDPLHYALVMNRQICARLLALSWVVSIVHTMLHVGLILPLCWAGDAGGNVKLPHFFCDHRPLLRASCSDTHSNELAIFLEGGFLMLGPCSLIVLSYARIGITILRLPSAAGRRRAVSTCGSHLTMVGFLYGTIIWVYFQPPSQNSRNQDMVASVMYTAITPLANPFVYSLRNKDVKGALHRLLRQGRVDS
Outline: as §1

UniProt Q8VGX3 = target: T6, UniProt Q8VGX3
T6 sequence (whole entry): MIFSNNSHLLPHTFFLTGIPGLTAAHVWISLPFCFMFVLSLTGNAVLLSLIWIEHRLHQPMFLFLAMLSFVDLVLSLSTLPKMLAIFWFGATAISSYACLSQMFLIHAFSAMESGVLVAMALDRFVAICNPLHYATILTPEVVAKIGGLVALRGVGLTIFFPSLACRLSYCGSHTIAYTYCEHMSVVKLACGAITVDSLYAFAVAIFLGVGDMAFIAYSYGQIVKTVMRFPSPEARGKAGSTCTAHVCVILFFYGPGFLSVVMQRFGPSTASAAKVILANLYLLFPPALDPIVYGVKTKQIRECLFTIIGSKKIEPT
Outline: as §1

UniProt Q8VGX5 = target: T7, UniProt Q8VGX5
T7 sequence (whole entry): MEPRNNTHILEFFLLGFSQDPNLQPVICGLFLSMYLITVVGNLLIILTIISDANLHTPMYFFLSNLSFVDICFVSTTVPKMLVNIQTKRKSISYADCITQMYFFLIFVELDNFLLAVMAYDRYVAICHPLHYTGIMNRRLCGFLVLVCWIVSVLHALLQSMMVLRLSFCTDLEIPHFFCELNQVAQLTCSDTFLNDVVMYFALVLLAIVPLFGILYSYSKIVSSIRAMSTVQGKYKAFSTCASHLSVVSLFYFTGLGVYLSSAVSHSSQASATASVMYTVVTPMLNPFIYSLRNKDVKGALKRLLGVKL
Outline: as §1

UniProt Q8VGW5 = target: T8, UniProt Q8VGW5
T8 sequence (whole entry): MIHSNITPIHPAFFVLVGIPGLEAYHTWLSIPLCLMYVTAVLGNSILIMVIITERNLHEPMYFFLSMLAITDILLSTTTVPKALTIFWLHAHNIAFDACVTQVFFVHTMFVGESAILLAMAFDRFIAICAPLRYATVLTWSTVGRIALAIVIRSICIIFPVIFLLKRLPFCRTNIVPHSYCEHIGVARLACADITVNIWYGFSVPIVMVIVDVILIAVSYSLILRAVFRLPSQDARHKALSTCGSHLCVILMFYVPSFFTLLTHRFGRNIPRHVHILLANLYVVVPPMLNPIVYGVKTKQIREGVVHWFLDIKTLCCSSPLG
Outline: as §1

| SMILES | odorant receptor agonist call (UniProt Q8VGC6) | odorant receptor agonist call (UniProt Q8VGJ3) | odorant receptor agonist call (UniProt Q8VGL0) | odorant receptor agonist call (UniProt Q8VGU3) | odorant receptor agonist call (UniProt Q8VGV7) | odorant receptor agonist call (UniProt Q8VGX3) | odorant receptor agonist call (UniProt Q8VGX5) | odorant receptor agonist call (UniProt Q8VGW5) |
| --- | --- | --- | --- | --- | --- | --- | --- | --- |
| CCCCCCC(C)O (configuration not stated) | inactive | inactive | inactive | inactive | inactive | inactive | inactive |  |
| CC=CC(=O)C1=C(C)CCCC1(C)C | inactive | inactive | inactive | inactive | inactive | inactive | active |  |
| CCCCCC(C=O)=Cc1ccccc1 | inactive | inactive | inactive | inactive | inactive | inactive | inactive |  |
| Cc1ccc(C(C)C)cc1 | inactive | inactive | inactive | inactive | inactive | inactive | inactive |  |
| CC1CC=CCCCCCCCCCC(=O)C1 (configuration not stated) | inactive | inactive | inactive | inactive | inactive | inactive | inactive |  |
| COc1nccnc1C | inactive | inactive | inactive | inactive | inactive | inactive | inactive |  |
| COC(OC)c1ccccc1 | inactive | inactive | inactive | inactive | inactive | inactive | inactive |  |
| CCc1ccccc1O | inactive | inactive | active | inactive | inactive | inactive | inactive |  |
| COc1cnccn1 | inactive | inactive | inactive | inactive | inactive | inactive | inactive |  |
| CSSCc1ccco1 | inactive | inactive | inactive | inactive | inactive | inactive | inactive |  |
| CC(C)=C1CCC(C)CC1=O (configuration not stated) | inactive | inactive | inactive | inactive | inactive | inactive | active |  |
| CC1CCC(C(C)C)C(=O)C1 (configuration not stated) | inactive | inactive | inactive | inactive | inactive | inactive | inactive |  |
| CC(=O)OCCc1ccccc1 | inactive | inactive | inactive | inactive | active | inactive | inactive |  |
| CCOC(=O)C(C)CC (configuration not stated) | inactive | inactive | inactive | inactive | inactive | inactive | inactive |  |
| C=C1C2CCC(C2)C1(C)C (configuration not stated) | inactive | inactive | inactive | inactive | inactive | inactive | inactive |  |
| CCCCCCCCCCCO | inactive | inactive | inactive | inactive | inactive | inactive | inactive |  |
| CCSSCC | inactive | inactive | inactive | inactive | inactive | inactive | inactive |  |
| OCC=Cc1ccccc1 | inactive | inactive | inactive | inactive | inactive | inactive | inactive |  |
| CCN(CC)CC | inactive | inactive | inactive | inactive | inactive | inactive | inactive |  |
| CCC(C)O (configuration not stated) | inactive | inactive | inactive | inactive | inactive | inactive | inactive |  |

| SMILES | odorant receptor agonist call (UniProt Q8VGC6) | odorant receptor agonist call (UniProt Q8VGJ3) | odorant receptor agonist call (UniProt Q8VGL0) | odorant receptor agonist call (UniProt Q8VGU3) | odorant receptor agonist call (UniProt Q8VGV7) | odorant receptor agonist call (UniProt Q8VGX3) | odorant receptor agonist call (UniProt Q8VGX5) | odorant receptor agonist call (UniProt Q8VGW5) |
| --- | --- | --- | --- | --- | --- | --- | --- | --- |
| Cc1c(C)c(C)c(C=O)c(C)c1C | inactive | inactive | inactive | inactive | inactive | inactive | inactive |  |
| CCc1ncc(C)nc1CC | inactive | inactive | inactive | inactive | inactive | inactive | inactive |  |
| CCCCCCCOC(=O)C(C)C | inactive | inactive | inactive | inactive | inactive | inactive | inactive |  |
| CC=C(C)C=O | inactive | inactive | inactive | inactive | inactive | inactive | inactive |  |
| C=C(CC)CCCC(C)(C)O | inactive | inactive | inactive | inactive | inactive | inactive | inactive |  |
| c1ccc2ncccc2c1 | inactive | inactive | inactive | inactive | inactive | inactive | active |  |
| CC(=O)OCc1ccc2c(c1)OCO2 | active | inactive | inactive | inactive | inactive | inactive | inactive |  |
| Cc1ccccc1OC(=O)C(C)C | inactive | inactive | inactive | inactive | inactive | inactive | inactive |  |
| CNc1ccccc1C(=O)OC | inactive | inactive | inactive | inactive | inactive | inactive | active |  |
| C=CC(C)=CCC=C(C)CCC=C(C)C | inactive | inactive | inactive | inactive | inactive | inactive | inactive |  |
| CCc1ccc(O)cc1 | inactive | inactive | inactive | inactive | inactive | inactive | inactive |  |
| C=CC(=C)CCC=C(C)C | inactive | inactive | inactive | inactive | inactive | inactive | inactive |  |
| CCC=CCCC=CC=O | inactive | inactive | inactive | inactive | inactive | inactive | inactive |  |
| CC(=O)C1(C)CC2=C(CCCC2(C)C)CC1C (configuration not stated) | inactive | inactive | inactive | inactive | active | inactive | inactive |  |
| CCCCCCCCOC=O | inactive | inactive | inactive | inactive | inactive | inactive | inactive |  |
| CCCCCCC(C=O)=Cc1ccccc1 | inactive | inactive | inactive | inactive | inactive | inactive | inactive |  |
| CC(C)CCN | inactive | inactive | inactive | inactive | inactive | inactive | inactive |  |
| C1CCOCC1 | inactive | inactive | inactive | inactive | inactive | inactive | inactive |  |
| CCCCOC(=O)CCC |  |  |  |  |  |  |  | inactive |
